Data taken from ChEMBL document CHEMBL1649376 (Eur J Med Chem, 2011).

Assays:
[1] = Chemical stability of the compound in phosphate buffer at pH 7.4 assessed as half life at 100 uM after 30 mins by RP-HPLC analysis; assay type: physicochemical
Method in brief: (§1)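 10 mM methanol stock diluted into 50 mM phosphate buffer pH 7.4 prewarmed to 37 °C, final 100 µM; maintained at 37.0 ± 0.5 °C, sampled every 30 min by RP-HPLC (C8, methanol/water 0.1% TFA) for parent loss and oxime formation; first-order kinetics for t1/2; triplicate.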

[2] = Chemical stability of the compound in acidic medium at pH 1 after 6 hrs by RP-HPLC analysis; assay type: physicochemical; conditions: buffer, pH 1, 6 h
Method in brief: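 Compound added from 10 mM methanol stock into 0.1 M HCl (pH 1) at 37 °C, final 100 µM; held at 37.0 ± 0.5 °C and analysed by RP-HPLC every 30 min for unchanged compound and oxime product; triplicate incubations; C8 column, methanol/water with 0.1% TFA.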

[3] = Chemical stability of the compound in basic medium assessed as half life at pH 10 after 6 hrs by RP-HPLC analysis; assay type: physicochemical
Method in brief: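 Run in 0.1 M phosphate buffer, pH 10, at 37.0 ± 0.5 °C, compound 100 µM final (from 10 mM methanol stock); RP-HPLC every 30 min quantifying parent and oxime; ring opening treated as first-order for half-life; triplicate incubations.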

[4] = Dissociation constant, pKa of the compound by potentiometric titration; assay type: physicochemical
Method in brief: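 Potentiometric titration under N2 at 25.0 ± 0.1 °C; about 1 mM compound in at least five water–methanol mixtures (24-58 wt% MeOH), ionic strength 0.15 M KCl, acidified to pH 1.8 with 0.5 N HCl, titrated with 0.5 N KOH to pH 10.5; aqueous pKa by Yasuda-Shedlovsky extrapolation to zero cosolvent.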

[5] = target: Dihydroorotate dehydrogenase (quinone), mitochondrial (Rattus norvegicus, UniProt Q63707); test: Inhibition of DHODH in Wistar rat liver homogenates by DCIP reduction assay; assay type: tissue-based
Dihydroorotate dehydrogenase (quinone), mitochondrial, sequence (Q63707 whole entry): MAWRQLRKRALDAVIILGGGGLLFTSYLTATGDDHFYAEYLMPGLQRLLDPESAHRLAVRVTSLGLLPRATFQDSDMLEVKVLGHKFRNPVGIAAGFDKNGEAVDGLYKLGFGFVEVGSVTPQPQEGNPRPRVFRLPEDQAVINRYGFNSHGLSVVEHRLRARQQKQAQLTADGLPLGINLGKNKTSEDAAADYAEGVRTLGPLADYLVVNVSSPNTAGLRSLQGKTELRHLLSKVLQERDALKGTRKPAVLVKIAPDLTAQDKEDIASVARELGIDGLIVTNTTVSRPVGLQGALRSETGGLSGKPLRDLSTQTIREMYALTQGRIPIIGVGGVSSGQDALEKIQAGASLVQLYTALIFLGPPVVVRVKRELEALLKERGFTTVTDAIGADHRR

[6] = Chemical stability of the compound in phosphate buffer at pH 7.4 assessed as unchanged compound level at 100 uM after 24 hrs by RP-HPLC analysis; assay type: physicochemical; conditions: read-out: Stability; method in brief: as §1

Row | half-life at 100 µM [1] | pKa [4] | SMILES | further results
1 | 1.38 h |  | O=C(Nc1ccc(C(F)(F)F)cc1)c1cnon1 | Stability [2]: Stable; half-life [3]: < 0.0167 h
2 | 1.68 h |  | O=C(Nc1cccc(C(F)(F)F)c1)c1cnon1 | 
3 | 1.52 h |  | O=C(Nc1cc(C(F)(F)F)cc(C(F)(F)F)c1)c1cnon1 | 
4 | 1.48 h |  | O=C(Nc1ccc(F)cc1)c1cnon1 | 
5 | 1.81 h |  | O=C(Nc1cccc(F)c1)c1cnon1 | 
6 | 1.7 h |  | O=C(Nc1ccccc1F)c1cnon1 | 
7 | 1.53 h |  | O=C(Nc1cc(F)cc(F)c1)c1cnon1 | 
8 | 1.15 h |  | O=C(Nc1ccc([N+](=O)[O-])cc1)c1cnon1 | 
9 | 2.06 h |  | O=C(Nc1ccccc1)c1cnon1 | 
10 | 1.89 h |  | Cc1ccc(NC(=O)c2cnon2)cc1 | 
11 | 1.77 h |  | COc1ccc(NC(=O)c2cnon2)cc1 | 
12 | 1.28 h |  | O=C(Nc1ccc(-c2ccccc2)cc1)c1cnon1 | 
13 |  | 4.87 | N#C/C(=N\O)C(=O)Nc1ccc(C(F)(F)F)cc1 | IC50 [5]: 60 µM
14 |  | 4.88 | N#C/C(=N\O)C(=O)Nc1cccc(C(F)(F)F)c1 | 
15 |  | 4.73 | N#C/C(=N\O)C(=O)Nc1cc(C(F)(F)F)cc(C(F)(F)F)c1 | 
16 |  | 5.01 | N#C/C(=N\O)C(=O)Nc1ccc(F)cc1 | 
17 |  | 4.92 | N#C/C(=N\O)C(=O)Nc1cccc(F)c1 | 
18 |  | 4.87 | N#C/C(=N\O)C(=O)Nc1ccccc1F | 
19 |  | 4.81 | N#C/C(=N\O)C(=O)Nc1cc(F)cc(F)c1 | 
20 |  | 4.61 | N#C/C(=N\O)C(=O)Nc1ccc([N+](=O)[O-])cc1 | 
21 |  | 5.12 | N#C/C(=N\O)C(=O)Nc1ccccc1 | 
22 |  | 5.07 | Cc1ccc(NC(=O)/C(C#N)=N/O)cc1 | 
23 |  | 5.08 | COc1ccc(NC(=O)/C(C#N)=N/O)cc1 | 
24 |  | 5.03 | N#C/C(=N\O)C(=O)Nc1ccc(-c2ccccc2)cc1 | 
25 |  |  | N#CC(C(=O)Nc1ccc(C(F)(F)F)cc1)=[N+]([O-])[O-] | IC50 [5]: 17 µM
26 |  |  | N#CC(C(=O)Nc1ccc([N+](=O)[O-])cc1)=[N+]([O-])[O-] | IC50 [5]: 74 µM
27 |  |  | N#CC(C(=O)Nc1ccc(-c2ccccc2)cc1)=[N+]([O-])[O-] | IC50 [5]: 26 µM
28 | > 24 h |  | Cc1oncc1C(=O)Nc1ccc(C(F)(F)F)cc1 [LEFLUNOMIDE] | remaining at 24 h, 100 µM [6]: 80%; Stability [2]: Stable; half-life [3]: 1.17 h; IC50 [5]: 1.6 µM
